pEC50, pIC50: −log10 of the molar value. Values after ≈ are worked out from the molar mass of the structure shown.
Legend:
[1] = Growth inhibition of HEK293 cells after 24 hrs by MTT assay; type: cell-based; settings: human, read-out: ED50
In short: (§1)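 HEK293 cells in DMEM (4.5 g/L glucose) with 10% FBS and 1% penicillin-streptomycin, seeded at 10⁵ cells/mL. Inhibitor from 10 mM stock diluted threefold across 10 wells; 37 °C for 24 or 96 h.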

Bacillus subtilis [2] = test: Antibacterial activity against Bacillus subtilis (Ehrenberg) Cohn ATCC 6051 in absence of fetal bovine serum after 12 hrs; type: functional; settings: (Ehrenberg) Cohn ATCC 6051, 12 h, read-out: ED50 (the source's name)
In short: (§2)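 Log-phase B. subtilis diluted 500-fold into LB containing 0%, 4% or 10% fetal bovine serum. Inhibitor threefold serially diluted across 12 wells from a 100 µM–1 mM start; incubated 12 h at 37 °C with 200 rpm shaking; growth inhibition by OD600.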

Bacillus subtilis [3] = test: Antibacterial activity against Bacillus subtilis (Ehrenberg) Cohn ATCC 6051 in presence of 10% fetal bovine serum after 12 hrs; type: functional; settings: (Ehrenberg) Cohn ATCC 6051, 12 h, read-out: ED50 (the source's name); in short: as §2
[4] = Growth inhibition of HEK293 cells after 96 hrs by MTT assay; type: cell-based; settings: human, read-out: ED50; in short: as §1
[5] = Lipophilicity, log D of the compound at pH 7.4; type: physicochemical; settings: buffer
Candida albicans = test: microbe, parasite or virus in culture; type: functional; settings: CAI-4, 12 h, read-out: ED50 (the source's name)
[6] = Inhibition of Escherichia coli OPPS using IPP as substrate
[7] = target: T1, Farnesyl pyrophosphate synthase (Homo sapiens, UniProt P14324); test: Inhibition of human FPPS using IPP and GPP
T1 sequence (P14324 whole entry): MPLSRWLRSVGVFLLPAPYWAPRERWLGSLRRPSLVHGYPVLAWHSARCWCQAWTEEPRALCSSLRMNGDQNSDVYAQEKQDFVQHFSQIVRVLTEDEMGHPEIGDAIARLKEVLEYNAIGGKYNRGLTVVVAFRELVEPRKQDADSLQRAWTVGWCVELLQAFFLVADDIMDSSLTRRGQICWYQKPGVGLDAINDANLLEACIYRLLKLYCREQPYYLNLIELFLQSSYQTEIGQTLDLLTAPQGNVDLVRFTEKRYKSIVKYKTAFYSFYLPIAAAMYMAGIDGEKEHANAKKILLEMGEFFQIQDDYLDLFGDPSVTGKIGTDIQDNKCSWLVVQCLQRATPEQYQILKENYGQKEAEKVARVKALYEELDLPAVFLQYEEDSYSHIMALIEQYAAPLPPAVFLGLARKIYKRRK

Staphylococcus aureus = test: Antibacterial activity against Staphylococcus aureus Newman after 12 hrs; type: functional; settings: read-out: ED50 (the source's name)
In short: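 Log-phase S. aureus culture in tryptic soy broth (OD600 ~0.3, then diluted 500-fold). Inhibitors two-fold serially diluted across 12 wells from a 100 µM–1 mM start; 37 °C, 200 rpm, 12 h; OD600 read for growth inhibition.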

Bacillus subtilis [8] = test: Antibacterial activity against Bacillus subtilis (Ehrenberg) Cohn ATCC 6051 after 12 hrs; type: functional; settings: (Ehrenberg) Cohn ATCC 6051, 12 h, read-out: ED50 (the source's name)
In short: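 Log-phase LB culture (grown to OD600 ~0.3, then diluted 500-fold) exposed to two-fold serial dilutions of inhibitor starting at 100 µM–1 mM across 12 wells; 37 °C, 200 rpm shaking, 12 h. OD600 read and ED50 fitted; duplicate or triplicate.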

[9] = system: Mycolicibacterium smegmatis; test: Antibacterial activity against Mycobacterium smegmatis MC2 155 ATCC 700084 after 48 hrs; type: functional; settings: MC2 155 ATCC 700084, 48 h, read-out: ED50 (the source's name)
In short: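 Culture grown 36–48 h, diluted 1000-fold in Middlebrook 7H9 with 10% ADC, 0.5% glycerol, 0.05% Tween 80; inhibitors started at 100 µM–1 mM, threefold serial dilution across 10 wells; 37 °C, 200 rpm, 48 h; OD600 read-out.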

Bacillus anthracis = test: Antibacterial activity against Bacillus anthracis Sterne after 12 hrs; type: functional; settings: read-out: ED50 (the source's name)
[10] = target: T1, Farnesyl pyrophosphate synthase; test: Inhibition of human FPPS using IPP and GPP as substrate
In short: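 Expressed HsFPPS at 0.15 μM with 50 μM IPP and 50 μM GPP, 25°C, in 20 mM HEPES pH 7.5, 150 mM NaCl, 500 μM MgCl2. Enzyme preincubated 30 min at room temperature with serially diluted compound. Continuous MESG/PNP phosphate-release read-out, with pyrophosphatase added. At least 3 runs on different days; pooled data fitted by nonlinear regression for IC50.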

| SMILES | GI50 at 24 h [1] | EC50 (Bacillus subtilis [3]) | logD [5] | logD ([5]; read-out: logD) | other results |
| --- | --- | --- | --- | --- | --- |
| CC(C)CCCC(C)CCCc1cc[n+](CC(P(=O)([O-])O)P(=O)(O)O)cc1 (stereo not drawn) | 700 µM | 78 µg/mL | -4.71 | – | EC50 (Bacillus subtilis [2]): 2.3 µg/mL (≈ 5.46 µM); GI50 at 96 h [4]: > 1000 µM |
| CC(C)CCCC(C)CCOc1ccnc(NCC(P(=O)(O)O)P(=O)(O)O)c1 (stereo not drawn) | – | – | – | -2.31 | – |
| CC(C)CCCC(C)CCSc1cc[n+](CC(P(=O)([O-])O)P(=O)(O)O)cc1 (stereo not drawn) | 1000 µM | – | -5.08 | – | – |
| O=P(O)(O)C(O)(Cc1cccc(-c2cccc3c2oc2ccccc23)c1)P(=O)(O)O | – | – | – | – | EC50 (Candida albicans): > 50 µg/mL |
| CCCCCCCCCCCc1ccc[n+](CC(P(=O)([O-])O)P(=O)(O)O)c1 (stereo not drawn) | 220 µM | 2 µg/mL | -4.07 | – | – |
| CC(C)CCCC(C)CCc1csc(NCC(P(=O)(O)O)P(=O)(O)O)n1 (stereo not drawn) | – | – | – | -2.36 | – |
| CC(C)CCCC(C)CCOc1ccc[n+](CC(O)(P(=O)([O-])O)P(=O)(O)O)c1 (stereo not drawn) | 1100 µM | – | – | – | – |
| CCCCCCCCCCOc1cccc(CC(O)(P(=O)(O)O)P(=O)(O)O)c1 | – | – | – | – | pIC50 [6]: 4.96; pIC50 [7]: 3.26 |
| CC(C)CCCC(C)CCCc1cccc(NCC(P(=O)(O)O)P(=O)(O)O)n1 (stereo not drawn) | 1100 µM | – | – | -2 | pEC50 (Staphylococcus aureus): 4.14; pEC50 (Bacillus subtilis [8]): 4.22; pEC50 [9]: 3.68; pEC50 (Bacillus anthracis): 5.16 |
| CCCCCCCCCCCCCCOc1cccc(O)c1C(=O)O | – | – | – | – | EC50 (Candida albicans): > 50 µg/mL |
| O=P([O-])(O)C(Cn1cc[n+](CCCc2ccc(F)c(F)c2)c1)P(=O)(O)O (stereo not drawn) | 600 µM | 38 µg/mL | – | – | EC50 (Staphylococcus aureus): 30 µg/mL; EC50 (Bacillus subtilis [8]): > 100 µg/mL; EC50 (Bacillus anthracis): > 100 µg/mL; EC50 (Candida albicans): 2 µg/mL (≈ 4.88 µM); EC50 (Bacillus subtilis [2]): 26 µg/mL (≈ 63.4 µM) |
| CC(C)CCCC(C)CCOc1cc(NCC(P(=O)(O)O)P(=O)(O)O)ccn1 (stereo not drawn) | 1200 µM | – | – | -3.1 | – |
| CC(C)CCCC(C)CCCc1ccc[n+](CC(P(=O)([O-])O)P(=O)(O)O)c1 (stereo not drawn) | 460 µM | 1.7 µg/mL | -4.71 | – | EC50 (Bacillus subtilis [2]): 2.4 µg/mL (≈ 5.7 µM) |
| CC(C)CCCC(C)CCOc1cccc(NCC(P(=O)(O)O)P(=O)(O)O)n1 (stereo not drawn) | – | – | – | -2.24 | – |
| CC(C)CCCC(C)CCOc1cc[n+](CC(P(=O)([O-])O)P(=O)(O)O)cc1 (stereo not drawn) | ≥ 1000 µM | 28 µg/mL | -5.82 | – | EC50 (Bacillus subtilis [2]): 5.7 µg/mL (≈ 13.5 µM); GI50 at 96 h [4]: 800 µM; pIC50 [10]: 4.00 |

— ChEMBL document CHEMBL4480404, “Discovery of Lipophilic Bisphosphonates That Target Bacterial Cell Wall and Quinone Biosynthesis” (J Med Chem, 2019)
